Results taken from ChEMBL document CHEMBL1649132, “Dry powder nitroimidazopyran antibiotic PA-824 aerosol for inhalation” (Antimicrob Agents Chemother, 2009).
Values after ≈ are worked out from the molar mass of the structure shown.

What was measured:
[1] = Mean residence time in guinea pig at 20 mg/kg, administered via intratracheal insufflation by HPLC method; format: ADME, organism-based, Cavia porcellus; set-up: dose 20 mg/kg, route endotracheal; details: in vivo, inhaled or intranasal
Outline: (§1)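 Healthy male guinea pigs (463.86 ± 65.11 g), jugular vein cannulated 24 h before dosing; n = 6 or 7 per group. Dosing was i.v. solution 20 mg/kg, oral gavage of mixed micelle suspension (10% hydroxypropyl-β-cyclodextrin, 10% lecithin) 40 mg/kg, or intratracheal insufflation of porous dry powder at nominal 20, 40, 60 mg/kg. For insufflation, the delivered dose was taken by weighing the device before and after. Blood was drawn 0–24 h (to 32 h at 60 mg/kg) and plasma assayed by validated HPLC-UV (standards 0.20–50 µg/ml).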

[2] = Cmax in guinea pig at 20 mg/kg, iv by HPLC method; format: ADME, organism-based, Cavia porcellus; set-up: dose 20 mg/kg, route intravenous; details: in vivo; outline: as §1
[3] = AUC (0 to infinity) in guinea pig at 20 mg/kg, administered via intratracheal insufflation by HPLC method; format: ADME, organism-based, Cavia porcellus; set-up: time infinity, dose 20 mg/kg, route endotracheal; details: plasma, inhaled or intranasal; outline: as §1
[4] = Mean residence time in guinea pig at 20 mg/kg, iv by HPLC method; format: ADME, organism-based, Cavia porcellus; set-up: dose 20 mg/kg, route intravenous; details: in vivo; outline: as §1
[5] = Bioavailability in guinea pig at 20 mg/kg, administered via intratracheal insufflation by HPLC method; format: ADME, organism-based, Cavia porcellus; details: in vivo, inhaled or intranasal; outline: as §1
[6] = Elimination rate constant in guinea pig at 60 mg/kg, administered via intratracheal insufflation by HPLC method; format: ADME, organism-based, Cavia porcellus; set-up: dose 60 mg/kg, route endotracheal; details: in vivo, inhaled or intranasal; outline: as §1
[7] = Mean residence time in guinea pig at 60 mg/kg, administered via intratracheal insufflation by HPLC method; format: ADME, organism-based, Cavia porcellus; set-up: dose 60 mg/kg, route endotracheal; details: in vivo, inhaled or intranasal; outline: as §1
[8] = Tmax in guinea pig at 20 mg/kg, iv by HPLC method; format: ADME, organism-based, Cavia porcellus; set-up: dose 20 mg/kg, route intravenous; details: in vivo; outline: as §1
[9] = Tmax in po dosed rat; format: ADME, organism-based; details: in vivo
[10] = Half life in guinea pig at 40 mg/kg, administered via intratracheal insufflation by HPLC method; format: ADME, organism-based, Cavia porcellus; set-up: dose 40 mg/kg, route endotracheal; details: in vivo, inhaled or intranasal; outline: as §1
[11] = Elimination rate constant in guinea pig at 40 mg/kg, po by HPLC method; format: ADME, organism-based, Cavia porcellus; set-up: dose 40 mg/kg, route oral; details: in vivo; outline: as §1
[12] = tested on: Cavia porcellus; assay: AUC (0 to infinity) in guinea pig at 20 mg/kg, iv by HPLC method; format: ADME, organism-based, Plasma; set-up: time infinity, dose 20 mg/kg, route intravenous; details: in vivo; outline: as §1
[13] = Chemical stability of the compound at 4 degC; format: physicochemical
[14] = Cmax in guinea pig at 40 mg/kg, administered via intratracheal insufflation by HPLC method; format: ADME, organism-based, Cavia porcellus; set-up: dose 40 mg/kg, route endotracheal; details: in vivo, inhaled or intranasal; outline: as §1
[15] = Half life in guinea pig at 40 mg/kg, po by HPLC method; format: ADME, organism-based, Cavia porcellus; set-up: dose 40 mg/kg, route oral; details: in vivo; outline: as §1
[16] = Half life in guinea pig at 20 mg/kg, iv by HPLC method; format: ADME, organism-based, Cavia porcellus; set-up: dose 20 mg/kg, route intravenous; details: in vivo; outline: as §1
[17] = AUC (0 to infinity) in guinea pig at 40 mg/kg, administered via intratracheal insufflation by HPLC method; format: ADME, organism-based, Cavia porcellus; set-up: time infinity, dose 40 mg/kg, route endotracheal; details: plasma, inhaled or intranasal; outline: as §1
[18] = Half life in po dosed dog; format: ADME, organism-based, Canis lupus familiaris; details: in vivo
[19] = Mean residence time in guinea pig at 40 mg/kg, po by HPLC method; format: ADME, organism-based, Cavia porcellus; set-up: dose 40 mg/kg, route oral; details: in vivo; outline: as §1
[20] = Cmax in guinea pig at 40 mg/kg, po by HPLC method; format: ADME, organism-based, Cavia porcellus; set-up: dose 40 mg/kg, route oral; details: in vivo; outline: as §1
[21] = tested on: Cavia porcellus; assay: AUC (0 to infinity) in guinea pig at 40 mg/kg, po by HPLC method; format: ADME, organism-based, Plasma; set-up: time infinity, dose 40 mg/kg, route oral; details: in vivo; outline: as §1
[22] = Bioavailability (0 to infinity) in guinea pig at 40 mg/kg, administered via intratracheal insufflation by HPLC method; format: ADME, organism-based, Cavia porcellus; details: in vivo, inhaled or intranasal; outline: as §1
[23] = Metabolic stability of the compound assessed as compound remaining in lung of guinea pig at 40 mg/kg, po after 32 hrs; format: ADME, organism-based, Cavia porcellus; set-up: dose 40 mg/kg, route oral; details: in vivo
Outline: (§2)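 After the last blood sample (32 h), the guinea pigs were euthanized by exsanguination. BAL fluid was collected with 5 ml sterile saline and centrifuged. The supernatant was assayed for drug by the plasma HPLC method, adapted for BAL fluid. Routes were i.v. 20 mg/kg, oral 40 mg/kg, or insufflated powder 20, 40, 60 mg/kg; n = 6 or 7.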

[24] = Half life in guinea pig at 20 mg/kg, administered via intratracheal insufflation by HPLC method; format: ADME, organism-based, Cavia porcellus; set-up: dose 20 mg/kg, route endotracheal; details: in vivo, inhaled or intranasal; outline: as §1
[25] = Ratio of Cmax in guinea pig at 40 mg/kg, administered via intratracheal insufflation to MIC for Mycobacterium tuberculosis; format: functional; details: route endotracheal
[26] = Chemical stability of the compound after 6 months; format: physicochemical; details: 4383 h
[27] = Half life in guinea pig at 60 mg/kg, administered via intratracheal insufflation by HPLC method; format: ADME, organism-based, Cavia porcellus; set-up: dose 60 mg/kg, route endotracheal; details: in vivo, inhaled or intranasal; outline: as §1
[28] = Bioavailability in guinea pig at 40 mg/kg, administered via intratracheal insufflation by HPLC method; format: ADME, organism-based, Cavia porcellus; details: in vivo, inhaled or intranasal; outline: as §1
[29] = tested on: Cavia porcellus; assay: Bioavailability (0 to infinity) in guinea pig at 40 mg/kg, po by HPLC method; format: ADME, organism-based; details: in vivo; outline: as §1
[30] = Tmax in guinea pig at 60 mg/kg, administered via intratracheal insufflation by HPLC method; format: ADME, organism-based, Cavia porcellus; set-up: dose 60 mg/kg, route endotracheal; details: in vivo, inhaled or intranasal; outline: as §1
[31] = Elimination rate constant in guinea pig at 20 mg/kg, iv by HPLC method; format: ADME, organism-based, Cavia porcellus; set-up: dose 20 mg/kg, route intravenous; details: in vivo; outline: as §1
[32] = Metabolic stability of the compound assessed as compound remaining in lung of guinea pig administered via intratracheal insufflation; format: ADME, tissue-based, Cavia porcellus; details: in vivo, inhaled_or_intranasal; outline: as §2
[33] = Elimination rate constant in guinea pig at 20 mg/kg, administered via intratracheal insufflation by HPLC method; format: ADME, organism-based, Cavia porcellus; set-up: dose 20 mg/kg, route endotracheal; details: in vivo, inhaled or intranasal; outline: as §1
[34] = Cmax in guinea pig at 20 mg/kg, administered via intratracheal insufflation by HPLC method; format: ADME, organism-based, Cavia porcellus; set-up: dose 20 mg/kg, route endotracheal; details: in vivo, inhaled or intranasal; outline: as §1
[35] = tested on: Mycobacterium tuberculosis; assay: Antimicrobial activity against Mycobacterium tuberculosis; format: functional
[36] = Tmax in guinea pig at 20 mg/kg, administered via intratracheal insufflation by HPLC method; format: ADME, organism-based, Cavia porcellus; set-up: dose 20 mg/kg, route endotracheal; details: in vivo, inhaled or intranasal; outline: as §1
[37] = Elimination rate constant in guinea pig at 40 mg/kg, administered via intratracheal insufflation by HPLC method; format: ADME, organism-based, Cavia porcellus; set-up: dose 40 mg/kg, route endotracheal; details: in vivo, inhaled or intranasal; outline: as §1
[38] = Metabolic stability of the compound assessed as compound remaining in lung of guinea pig at 20 mg/kg, iv after 32 hrs; format: ADME, organism-based, Cavia porcellus; set-up: dose 20 mg/kg, route intravenous; details: in vivo; outline: as §2
[39] = Half life in po dosed monkey; format: ADME, organism-based, Macaca mulatta; details: rhesus monkey, in vivo
[40] = Tmax in guinea pig at 40 mg/kg, administered via intratracheal insufflation by HPLC method; format: ADME, organism-based, Cavia porcellus; set-up: dose 40 mg/kg, route endotracheal; details: in vivo, inhaled or intranasal; outline: as §1
[41] = Tmax in po dosed monkey; format: ADME, organism-based, Macaca mulatta; details: rhesus monkey, in vivo
[42] = Tmax in guinea pig at 40 mg/kg, po by HPLC method; format: ADME, organism-based, Cavia porcellus; set-up: dose 40 mg/kg, route oral; details: in vivo; outline: as §1
[43] = Cmax in guinea pig at 60 mg/kg, administered via intratracheal insufflation by HPLC method; format: ADME, organism-based, Cavia porcellus; set-up: dose 60 mg/kg, route endotracheal; details: in vivo, inhaled or intranasal; outline: as §1
[44] = Bioavailability (0 to infinity) in guinea pig at 60 mg/kg, administered via intratracheal insufflation by HPLC method; format: ADME, organism-based, Cavia porcellus; details: in vivo, inhaled or intranasal; outline: as §1
[45] = Chemical stability of the compound at 40 degC; format: physicochemical
[46] = Mean residence time in guinea pig at 40 mg/kg, administered via intratracheal insufflation by HPLC method; format: ADME, organism-based, Cavia porcellus; set-up: dose 40 mg/kg, route endotracheal; details: in vivo, inhaled or intranasal; outline: as §1
[47] = Chemical stability of the compound after 12 months; format: physicochemical; details: 8766 h
[48] = Chemical stability of the compound at 25 degC; format: physicochemical
[49] = Bioavailability in guinea pig at 60 mg/kg, administered via intratracheal insufflation by HPLC method; format: ADME, organism-based, Cavia porcellus; details: in vivo, inhaled or intranasal; outline: as §1
[50] = Bioavailability (0 to infinity) in guinea pig at 20 mg/kg, administered via intratracheal insufflation by HPLC method; format: ADME, organism-based, Cavia porcellus; details: in vivo, inhaled or intranasal; outline: as §1
[51] = AUC (0 to infinity) in guinea pig at 60 mg/kg, administered via intratracheal insufflation by HPLC method; format: ADME, organism-based, Cavia porcellus; set-up: time infinity, dose 60 mg/kg, route endotracheal; details: plasma, inhaled or intranasal; outline: as §1
[52] = Ratio of Cmax in guinea pig at 40 mg/kg, po to MIC for Mycobacterium tuberculosis; format: functional
[53] = Ratio of Cmax in mouse at 100 mg/kg, po to MIC for Mycobacterium tuberculosis; format: functional

## O=[N+]([O-])c1cn2c(n1)OC[C@@H](OCc1ccc(OC(F)(F)F)cc1)C2 [PRETOMANID]
[1]
  MRT: 5.17 h
[2]
  Cmax: 9190 ng/mL
[3]
  AUC(0-inf): 14800 ng·h/mL
[4]
  MRT: 2.69 h
[5]
  bioavailability: 2.11%
[6]
  k el: 3.61e-05 s⁻¹
[7]
  MRT: 8.26 h
[8]
  Tmax: 6.6 min
[9]
  Tmax: 6 h
[10]
  half-life: 4.38 h
[11]
  k el: 8.33e-05 s⁻¹
[12]
  AUC: 26540 ng·h/mL
[13]
  Stability: Stable
[14]
  Cmax: 3420 ng/mL
[15]
  half-life: 2.43 h
[16]
  half-life: 1.91 h
[17]
  AUC(0-inf): 32300 ng·h/mL
[18]
  half-life: 1 h
[19]
  MRT: 5.37 h
[20]
  Cmax: 4140 ng/mL
[21]
  AUC: 25770 ng·h/mL
[22]
  bioavailability: 0.63%
[23]
  Stability: Unstable
[24]
  half-life: 2.83 h
[25]
  Ratio: 17
[26]
  Stability: Unstable
[27]
  half-life: 5.91 h
[28]
  bioavailability: 1.12%
[29]
  F: 0.56%
[30]
  Tmax: 3.6 h
[31]
  k el: 0.000103 s⁻¹
[32]
  Activity: Dose-dependent effect
[33]
  k el: 6.67e-05 s⁻¹
[34]
  Cmax: 2010 ng/mL
[35]
  MIC: 0.015 µg/mL (≈ 0.0418 µM)
[36]
  Tmax: 4.33 h
[37]
  k el: 4.72e-05 s⁻¹
[38]
  Stability: Unstable
[39]
  half-life: 2 h
[40]
  Tmax: 3.25 h
[41]
  Tmax: 3.33 h
[42]
  Tmax: 4 h
[43]
  Cmax: 4580 ng/mL
[44]
  bioavailability: 0.62%
[45]
  Stability: Stable
[46]
  MRT: 7.52 h
[47]
  Stability: Stable
[48]
  Stability: Stable
[49]
  bioavailability: 0.74%
[50]
  bioavailability: 0.59%
[51]
  AUC(0-inf): 51000 ng·h/mL
[52]
  Ratio: 14
[53]
  Ratio: 80
